Screening results deposited in PubChem BioAssay by The Scripps Research Institute Molecular Screening Center.
An excerpt weighted towards active compounds, which were near 2% of everything screened.
LEDGF integ inh = blocks HIV-1 LEDGF/p75-dependent DNA integration. 370,000 compounds, 0.64% hits. TR-FRET IN-LEDGF/p75 DNA integration, Eu/Cy5. inhibition, % at 3.7 µM. AID 743269;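 active means inhibition above the screen-wide mean plus 3 SD, cut at about 13% in these data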;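 further: signal is the Cy5 over europium emission ratio at 671 and 618 nm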
ASAP1 inh = blocks human ASAP1-stimulated Arf1 GTP hydrolysis; Q9ULH1; GDP FP detection; inhibition, % at 16.5 µM; 360,000 compounds, 0.19% hits; in the data active means inhibition above about 25%
TCR CD3 inh = inhibitors of human TCR-CD3 interaction; TAMRA-labeled TCR probe fluorescence, biochemical; inhibition, % at 9.4 µM; 360,000 compounds, 0.37% hits; AID 651800; in the data active means inhibition above about 19%;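 further: recombinant mutant TCR 2C K166C tagged with TAMRA read by polarization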
ARFGAP1 inhibitor = inhibits rat ARF GTPase activating protein 1; Q62848; inhibition, % at 16.5 µM; Arfgap1-stimulated ARF1 GTP hydrolysis, GDP FP detection; 360,000 compounds, 0.26% hits;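 active means inhibition above a per-plate limit, mean inhibition of low control wells plus 3 SD, cut at about 25% in these data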
Target sequence (Q62848 1-136 limits assumed): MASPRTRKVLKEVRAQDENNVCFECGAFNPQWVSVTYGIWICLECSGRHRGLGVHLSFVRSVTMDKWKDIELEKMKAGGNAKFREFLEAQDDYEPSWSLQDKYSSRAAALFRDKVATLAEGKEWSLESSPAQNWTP
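Material: rat Arfgap1 GAP domain (His6, aa 1-136), purified enzyme. Also added: human ARF1(Δ1-17)-GTP substrate. Compound dosing: 16.5 µM single point, 1.26% DMSO. Timing: enzyme reaction 120 min at 25 °C after 20 min preincubation. Signal: GDP detection by fluorescence polarization. Read-out basis: percent inhibition of GAP-stimulated GDP formation, scaled between DMSO and no-Arfgap1 medians.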
UHRF1 MBD2 ctr = blocks human UHRF1 binding to methylated DNA | 370,000 compounds, 0.75% hits | AID 687016 | inhibition, % at 4.4 µM | UHRF1 binding to methylated oligo, TR-FRET; in the data active means inhibition above about 21%;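 further: UHRF1 SRA domain binding a hemimethylated CpG hairpin DNA probe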
MBD2 DNA inh = inhibitors of human MBD2 binding to methylated oligonucleotide; inhibition, % at 4.4 µM; TR-FRET; Q9UBB5; 370,000 compounds, 0.31% hits; in the data active means inhibition above about 13%
ARFGAP1 inh conf = rat ARFGAP1 inhibition, confirmed; shares compounds with ARFGAP1 inhibitor; 890 compounds, 30% hits; inhibition, % at 16.5 µM; ARFGAP1-stimulated ARF1 GTP hydrolysis, GDP tracer FP;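 active means average inhibition over triplicates above the hit cutoff set in the earlier primary screen, cut at about 25% in these data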
Numbers stand for hits; n = inactive; x = no result shown; ! = not confirmed by another sample.

SMILES	LEDGF integ inh	ASAP1 inh	TCR CD3 inh	ARFGAP1 inhibitor	UHRF1 MBD2 ctr	MBD2 DNA inh	ARFGAP1 inh conf
O=Cc1cc(N=Nc2cccc(C(=O)O)c2)ccc1O	n	n	n	n	n	n	x
CC1=CC(=O)c2ccccc2C1=O	n	n	n	26.1!	n	n	n
COc1ccc(O)c(/C=N/NC(=O)c2ccc(CSc3nc(C)cc(C)n3)cc2)c1	n	n	n	30	n	n	33
COCCNC(=O)c1cn(CCOC)c(=O)c2c1c1ccccc1n2C	n	n	n	n	n	n	x
Cc1cccc(Nc2ncccc2C(=O)NCc2cccs2)c1C	n	n	n	26	n	n	n
Cc1cc(N2CCN(CCO)CC2)n2nc(C)nc2n1	n	x	x	x	n	n	x
COc1cc(Cl)cc(/C=N\NC(=O)c2ccc3c(c2)OCO3)c1O	n	n	n	34	n	n	43
CC1=C(C(=O)N2CCCCCC2)CC(CC(=O)NCCc2ccccn2)C(=O)N1Cc1ccc(C(C)(C)C)cc1 (configuration not stated)	n	n	n	n	n	n	x
O=C(CCN1C(=O)/C(=C\c2ccccc2)SC1=S)NNC(=O)c1cccnc1	n	n	n	n	n	n	x
COc1ccc(NC(=O)c2cc(-c3cc(Cl)ccc3OC)n[nH]2)cc1OC	n	n	n	28	n	n	n
NC(=O)c1ccc(NC(=O)COC(=O)/C=C/c2cn(-c3ccccc3)nc2-c2cccnc2)cc1	n	n	n	30	n	n	46
CCOC(=O)N1CCN(CCC(=O)Nc2cccc(Cl)c2C)CC1	n	n	n	n	n	n	x
CCN(CC(=O)NCc1cccs1)C(=O)c1cccc(S(=O)(=O)N(CC)c2ccccc2)c1	n	n	n	n	n	n	x
Clc1ccc2oc(-c3cccnc3)nc2c1	n	n	n	n	n	n	x
COc1ccc(C(C(=O)N(C)C2CCCC2)N(Cc2ccc(F)cc2)C(=O)c2csc3ccc(Cl)cc23)cc1OC (configuration not stated)	n	x	x	x	n	n	x
COc1ccc(CN2CCC(C(=O)Nc3ccc(Oc4cccnc4)cc3)CC2)c(C)c1C	n	n	n	n	n	n	x
COc1ccc(S(=O)(=O)N2CCCCCC2)cc1NC(=O)c1c2c(nc3ccccc13)CCN(Cc1ccccc1)C2	n	n	n	n	n	n	x
O=C(NNC(=S)Nc1ccc(Cl)c(Cl)c1)c1ccccn1	n	n	n	25.8	n	n	n
CC(C)N(Cc1cn(Cc2ccccc2)nn1)S(=O)(=O)c1ccc(F)cc1Br	n	x	x	x	n	n	x
Oc1ccc2ccccc2c1C=Nc1ccccc1Br	n	n	n	n	n	n	x
Cc1nn(Cc2ccc(C(=O)Nc3ccc(C(=O)OC(C)C)cc3)o2)c(C)c1Cl	n	n	n	26	n	n	27
Cc1onc(-c2ccccc2Cl)c1C(=O)N1CCC(C(N)=O)CC1	n	n	n	32.0	n	n	n
Cc1nnc(NC(=O)CSc2nnc(CNC(=O)c3ccccc3)o2)s1	n	n	n	n	n	n	x
CCN1CCCC1CNC(=O)c1ccc2c(c1)NC(=O)/C(=C\c1ccc(OC)c(OC)c1)S2 (configuration not stated)	n	n	n	38.9	n	n	82.7
COc1ccc(C(=O)N/N=C/c2cc(Br)ccc2O)cc1OC	n	n	n	33	n	n	50
COc1ccc(NS(=O)(=O)c2cccc(C(=O)N/N=C(\C)c3ccncc3)c2)cc1	n	n	n	39.1	n	n	n
COc1ccc(NC(=O)CSc2nnc(-c3ccncc3)n2CC2CCCO2)c(OC)c1 (configuration not stated)	n	n	n	26	n	n	n
O=C(Nc1cccc(Cl)c1)Nc1sccc1-c1nc2ccccc2s1	n	n	n	27	n	n	n
CN1CCCCC(NC(=O)CCCl)C1=O (configuration not stated)	n	n	n	n	n	n	x
